Assay results from different studies.
Lines come from different studies, so protocols differ.
RPS6KA4: Ribosomal protein S6 kinase alpha-4 (RPS6KA4, Homo sapiens, UniProt O75676)
RPS6KA4 C-terminal kinase domain: Ribosomal protein S6 kinase alpha-4, C-terminal kinase domain (RPS6KA4, Homo sapiens, UniProt O75676)

For `O=c1[nH]c2ccccc2n1C1CCN(Cc2ccc(-c3[nH]c4cc5ncnc5cc4nc3-c3ccccc3)cc2)CC1`, the remaining signal was 98.8% (RPS6KA4; cell-free assay; 0.5 µM).
`N#CC1(c2ccccn2)CCN(Cc2cc(C(=O)O)c(=O)n3ccccc23)CC1` has a remaining binding of 65% (RPS6KA4 C-terminal kinase domain; cell-free assay, competition with immobilised ligand; 1 µM).
The remaining binding of `Cc1nn(C)cc1-c1nc2c(N3CCN(Cc4ccc(Cl)cc4)CC3)c(Cl)cnc2[nH]1` is reported as 62% (Ribosomal protein S6 kinase alpha-4, N-terminal kinase domain (RPS6KA4, Homo sapiens, UniProt O75676); binding, competition with immobilised ligand; 1 µM).
The remaining binding of `Nc1ncc(-c2nc(N3CCOCC3)nc(N3CCOCC3)n2)c(C(F)F)n1` is reported as 63% (RPS6KA4 C-terminal kinase domain; binding, competition with immobilised ligand; 10 µM).
The inhibition of `Cn1cc(-c2cc(F)cc(N3CCn4c(cc5c4CCCC5)C3=O)c2CO)cc(Nc2ccc(N3CCN(C4COC4)CC3)cn2)c1=O` is reported as 15% (RPS6KA4; enzyme activity, inhibitor; 0.1 µM).
`CC(C)(C)c1cc(C=C(C#N)C#N)cc(Br)c1O` has a remaining activity of 90.9% (RPS6KA4; enzyme activity, inhibitor; 0.5 µM).
For `Cn1cc(-c2cccc(N3CCc4c(sc5c4CC(C)(C)C5)C3=O)c2CO)cc(Nc2ccncn2)c1=O`, the inhibition was 3% (RPS6KA4; enzyme activity, inhibitor; 1 µM).
The remaining binding of `Cn1cncc1[C@](O)(COc1ccc(C#N)cc1-c1ccc(OC(F)(F)F)cc1)c1ccc(C#N)cc1` is reported as 76% (RPS6KA4 C-terminal kinase domain; cell-free assay, competition with immobilised ligand; 1 µM).
